The text below walks through data of publication PMC7304851 (Journal for Immunotherapy of Cancer, 2020).

Entries after “also recorded” stand apart in the source; their conditions may differ.

Series [1] in a line: Phase 1 safety and tolerability. The format is in vivo, human.
A short description of series [2]: Clinical pharmacokinetics in plasma. The format is in vivo, human.
The test system of another series is advanced tumors. Nature of the series: Tumor response by irRECIST, survival and treatment duration. The format is in vivo, human.
The subject of a further series is FDG-avid tumor lesions. Nature of the series: 18FDG-PET metabolic response. The format is in vivo, human.
The test system of series [3] is immune-cell infiltration in tumor. Nature of the series: Paired tumor biopsies: immunohistochemistry and TLDA gene expression. The format is in vivo, human.
The subject of series [4] is EP4-regulated genes and immune-related circulating factors. As to the kind of experiment: Blood gene expression, serum cytokines/chemokines, flow cytometry. The format is in vivo, human. Summed up: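 Patients with advanced tumors took oral drug once daily (125–750 mg) in 21-day cycles. mRNA isolated from blood was profiled on a 92-gene TaqMan Low Density Array panel. Serum/plasma levels of 36 immune-related circulating factors were measured by proteomics, ELISA and Meso Scale Discovery multiplex. Blood immune subsets were assessed by eight-color flow cytometry. Cycle 1 day 15 was compared with baseline by paired t-test.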
Background: Flow cytometry measures light scatter and fluorescence of single cells or particles in a stream.

The test system of series [5] is 4T1 breast syngeneic tumor model. As to the kind of experiment: Preclinical FDG-PET, 4T1 model. The format is in vivo, mouse. The following applies: 4T1 breast model, data not shown.
For series [6], the system named is Pan02 pancreatic syngeneic tumor model. As to the kind of experiment: Preclinical FDG-PET, Pan02 model. Particulars: data not shown. The format is in vivo, mouse.
Series [7] deals with mouse syngeneic tumor models. The following applies: dependent on myeloid cells and CD8+ T cells; cited from earlier work.
The next series relates to macrophage infiltration. The following applies: preclinical models; cited from earlier work.
Series [8] deals with relapsed or refractory classical Hodgkin’s lymphoma. Particulars: cited from earlier work.
For series [9], the system named is primary human peripheral blood mononuclear cells (PBMCs). As to the kind of experiment: EP4 agonist in PBMCs, TNF-α and CXCL10 by RT-PCR. The following applies: PBMCs from healthy donors incubated with EP4 agonist. The format is cell-based.
Where [10] appears, read: all patients, combined incidence.
Setting [11] is: blood, on treatment versus baseline.
Where [12] appears, read: cycle 1 day 15 compared with baseline.

In [1] (750 mg dose cohort), `C[C@H](NC(=O)c1c(C(F)F)nn(C)c1Oc1cccc(C(F)(F)F)c1)c1ccc(C(=O)O)cc1` [E7046] returned a TEAE incidence diarrhea of 42.9%, a TEAE incidence fatigue of 42.9% and a TEAE incidence nausea of 42.9%. The “Dose-limiting toxicities (DLTs)” value in series [1] (125, 250, 500 and 750 mg orally once daily, cycle 1) is “No dose-limiting toxicities were observed; also recorded: no DLTs observed; also recorded: No DLTs were reported”. In addition, the “Maximum tolerated dose (MTD)” value in series [1] (125 to 750 mg orally once daily) was “not reached”. Also, in [1] (all patients), the “fatal treatment-related TEAE” value is listed as “No patients experienced a fatal treatment-related TEAE”, the “patients who discontinued treatment due to TEAEs” value worked out at 17% and the “patients with grade ≥3 treatment-related TEAEs” value is on record as 10%. For the same compound, the “patients with treatment-related SAEs” value in series [1] (all patients (3/30)) is reported as 10%. Further, the “patients with at least 1 TEAE” value in series [1] (all patients (n=30)) is given as 93%. Moreover, in series [1] (setting [10]), the “TEAE (all grades) diarrhea” value was 33.3%, the “TEAE (all grades) fatigue” value came out at 36.7% and the “TEAE (all grades) nausea” value came out at 30%. In addition, the exposure versus dose entry in [2] (125 to 750 mg) is listed as “dose proportional up to 500 mg, with no incremental increase at 750 mg”. In addition, in [2] (all four doses, cycle 1 day 8), the “Free E7046 concentration versus Ki of EP4 inhibition” value is “reached or exceeded the preclinical Ki value”. For the same compound, the “accumulation on multiple dosing” value in [2] (daily oral dosing) is listed as “twofold to threefold”. Further, the “time to maximum drug concentration” value in series [2] (postdose, across all doses) is on record as ~ 2 hours. In addition, in the series with advanced tumors (125 mg), the “best response of stable disease, number of patients” value (“best response … of patients” below) stood at 2. In the series on advanced tumors (125 mg (n=2/8)), the “patients with best response of durable stable disease for ≥18 weeks” value turned out to be 25%. In the series with advanced tumors (250 mg), the “best response … of patients” value worked out at 2. Further, in the series on advanced tumors (250 mg (n=2/8)), the “patients with best response of durable stable disease for ≥18 weeks” value is reported as 25%. The “best response … of patients” value in the series on advanced tumors (750 mg) was 3. In the series with advanced tumors (10 patients of 30), the “patients with longer duration of treatment on E7046 compared with most recent prior anticancer therapy” value is reported as 33%. Also, in the series with advanced tumors (all patients (n=30)), the disease control rate is reported as 23%, the “objective responses by irRECIST” value is recorded as “no objective responses” and the “patients with best response of stable disease (irRECIST)” value came out at 23%. Moreover, the “median duration of treatment” value with advanced tumors (all patients, range: 1.1–30) is recorded as 5.9 weeks. Besides, the “patients with partial metabolic response (18FDG-PET)” value with FDG-avid tumor lesions (15 evaluable patients (3/15), SUVmax reduction ≥25%) was found to be 20%. Moreover, in the series on FDG-avid tumor lesions (individual patient case), the “FDG-PET signal reduction (partial metabolic response)” value came out at 31%. In addition, in the series with FDG-avid tumor lesions (longest among all patients), the “duration of treatment of the three patients with partial metabolic responses” value was 145 to 208 days. The “tumor gene expression of TNF-α and CXCL10” value in series [3] (10 paired biopsies, without reaching statistical significance) is reported as “upregulation”. Besides, in [3] (individual patient case), the “increase in expression of CXCL10 in the tumor” value was ~ 20% and the “increase in percentage of CD8+ T cells in the tumor” value stood at 31%. Further, the “CD3+ and CD8+ T cells in tumor tissues (immunohistochemistry)” value in series [3] (paired biopsies of 11 patients, baseline to cycle 2 day 1) is reported as “significant increase”. Also, in series [4] (setting [11]), the “circulating gene expression of CD274 (PD-L1) and PDCD1LG2 (PD-L2)” value was “increased expression”; the “circulating gene expression of EOMES, PTGER4 and IDO1” value is reported as “decreased expression”. For the same compound, in series [4] (setting [12]), the “number of genes modulated in blood out of a 92-immune-gene panel” value is 16; the “number of serum cytokines and chemokines modulated out of a panel of 36” value worked out at 14. The “serum level of CXCL10” value in [4] (cycle 1 day 15 compared with baseline, p=0.0015) is reported as “significantly upregulated”. The “serum level of CCL5” value in series [4] (cycle 1 day 15 compared with baseline, p=0.0292) is listed as “significantly upregulated”. Moreover, the “major immune cell subsets in the blood (T cells, B cells, natural killer cells, MDSC)” value in series [4] (eight-color flow cytometry, data not shown) is given as “no significant changes”. Further, in series [5], the “FDG-PET signal compared with vehicle treatment” value is listed as “decreased the FDG-PET signal”. For the same compound, the “FDG-PET signal compared with vehicle treatment” value in [6] is recorded as “decreased the FDG-PET signal”. Further, the “growth of multiple mouse syngeneic tumor models” value in series [7] is given as “inhibited the growth”.
For the compound `CN(C)CC(=O)N1CCC(c2ccc(NC(=O)c3nc(C#N)c[nH]3)c(C3=CCCCC3)c2)CC1` [JNJ-28312141], in the series on macrophage infiltration, the macrophage infiltration entry is “substantially decreased macrophage infiltration”.
On to `CC1(C)CC=C(c2nc(C3CC(C)(C)OC(C)(C)C3)ccc2NC(=O)c2nc(C#N)c[nH]2)CC1` [JNJ-40346527], for which the objective response rate in series [8] (1/21 patients had complete response) is reported as 5%. In addition, the “patients who achieved stable disease” value in series [8] (11/21 patients) is on record as 55%.
For `CCCCC[C@H](O)/C=C/[C@H]1[C@H](O)CC(=O)[C@@H]1CCCCCCCO` [PGE1-OH], the “expression of TNF-α and CXCL10” value in series [9] is given as “dose-dependent down-regulation; also recorded: dose-dependently suppressed”.
